Target: Mu-type opioid receptor (Rattus norvegicus, UniProt P33535)
Assay: Displacement of [3H]DAMGO from rat mu opioid receptor expressed in HN9.10 cells
Procedure, shortened: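 Membranes from stably transfected HN9.10 neuroblastoma cells in 50 mM Tris pH 7.4 with bacitracin, bestatin, captopril, PMSF and 1 mg/mL BSA. 50 µg membrane, 10 test concentrations, 1.0 nM [3H]DAMGO (Kd level). Nonspecific binding defined with 10 µM naloxone. Duplicates, 3 h at 25 °C, filtration, scintillation counting. Ki from IC50 by Cheng–Prusoff; at least two independent experiments.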

Mu-type opioid receptor, sequence (P33535 whole entry): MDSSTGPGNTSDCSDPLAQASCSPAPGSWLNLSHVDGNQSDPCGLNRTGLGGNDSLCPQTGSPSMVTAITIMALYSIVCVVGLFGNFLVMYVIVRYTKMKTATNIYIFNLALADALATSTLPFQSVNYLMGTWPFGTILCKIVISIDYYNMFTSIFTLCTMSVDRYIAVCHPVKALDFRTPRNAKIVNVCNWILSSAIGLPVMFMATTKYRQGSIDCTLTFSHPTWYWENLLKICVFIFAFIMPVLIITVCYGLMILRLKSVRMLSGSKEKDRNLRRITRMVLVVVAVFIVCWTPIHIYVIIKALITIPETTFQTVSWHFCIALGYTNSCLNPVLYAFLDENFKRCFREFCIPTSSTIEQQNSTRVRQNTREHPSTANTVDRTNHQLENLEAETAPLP

Compound: CC(=O)N[C@@H](Cc1c[nH]c2ccccc12)C(=O)N[C@@H](CCCCNC(=O)Nc1ccccc1Cl)C(=O)N[C@@H](CC(=O)O)C(=O)N(C)[C@@H](Cc1ccccc1)C(=O)NNC(=O)[C@H](Cc1ccccc1)NC(=O)CNC(=O)[C@@H](C)NC(=O)[C@@H](N)Cc1ccc(O)cc1 [H-Tyr-D-Ala-Gly-Phe-NH-NH-(NMe)Phe-Asp-Lys(Cpac)-Trp-Ac]
- EC50: 14 nM
